Assays:
[1] = biological target: T1, Phosphatidylinositol 4,5-bisphosphate 3-kinase catalytic subunit alpha isoform (Homo sapiens, UniProt P42336); assay: Inhibition of PI3Kalpha in human MCF7 cells assessed as reduction in AKT phosphorylation at 1 uM after 2 hrs by ELISA relative to control; format: cell-based
[2] = biological target: T1, Phosphatidylinositol 4,5-bisphosphate 3-kinase catalytic subunit alpha isoform; assay: Inhibition of PI3Kalpha in human MCF7 cells assessed as reduction in AKT phosphorylation after 4 hrs by ADP-Glo assay; format: cell-based
How it was run: (§1)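 MCF-7 cells were incubated with compound for 4 h. Phosphorylation of Akt at S473 and of p70s6k at T389 was read by […], and IC50 was derived.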

[3] = biological target: T2, Serine/threonine-protein kinase mTOR (Homo sapiens, UniProt P42345); assay: Inhibition of mTOR in human MCF7 cells assessed as reduction in P70S6K phosphorylation after 4 hrs by […] assay; format: cell-based; how it was run: as §1
[4] = biological target: T1, Phosphatidylinositol 4,5-bisphosphate 3-kinase catalytic subunit alpha isoform; assay: Inhibition of PI3Kalpha (unknown origin) using PIP2 as substrate measured after 30 mins by HTRF assay
PI3K p110 beta/p85 alpha = PI3K p110 beta/p85 alpha (Homo sapiens, UniProt P42338); assay: Inhibition of human PI3K p110beta/p85alpha using phosphatidylinositol 4,5-bisphosphate as substrate after 30 mins by HTRF assay; format: protein-complex assay
Sequence of PI3K p110 beta/p85 alpha (P27986 whole entry): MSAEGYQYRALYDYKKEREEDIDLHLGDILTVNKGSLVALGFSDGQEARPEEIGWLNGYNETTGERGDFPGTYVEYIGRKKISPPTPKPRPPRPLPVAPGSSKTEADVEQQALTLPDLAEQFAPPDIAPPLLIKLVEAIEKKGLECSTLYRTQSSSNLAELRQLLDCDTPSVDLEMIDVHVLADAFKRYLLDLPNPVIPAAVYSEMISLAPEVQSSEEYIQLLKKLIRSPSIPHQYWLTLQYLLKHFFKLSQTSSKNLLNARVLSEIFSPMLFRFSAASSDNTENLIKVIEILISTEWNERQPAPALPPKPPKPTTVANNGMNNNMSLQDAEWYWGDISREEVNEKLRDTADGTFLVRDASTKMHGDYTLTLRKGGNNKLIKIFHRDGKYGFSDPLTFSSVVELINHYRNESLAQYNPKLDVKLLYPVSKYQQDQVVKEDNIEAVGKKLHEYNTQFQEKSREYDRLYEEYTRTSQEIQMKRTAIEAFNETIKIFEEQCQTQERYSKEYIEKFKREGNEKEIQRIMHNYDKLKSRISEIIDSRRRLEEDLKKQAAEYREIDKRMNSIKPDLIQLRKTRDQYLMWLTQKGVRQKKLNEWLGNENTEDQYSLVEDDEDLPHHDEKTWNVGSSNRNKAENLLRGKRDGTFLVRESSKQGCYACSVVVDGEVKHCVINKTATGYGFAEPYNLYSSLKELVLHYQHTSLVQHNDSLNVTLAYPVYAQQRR
Sequence of PI3K p110 beta/p85 alpha (P42338 whole entry): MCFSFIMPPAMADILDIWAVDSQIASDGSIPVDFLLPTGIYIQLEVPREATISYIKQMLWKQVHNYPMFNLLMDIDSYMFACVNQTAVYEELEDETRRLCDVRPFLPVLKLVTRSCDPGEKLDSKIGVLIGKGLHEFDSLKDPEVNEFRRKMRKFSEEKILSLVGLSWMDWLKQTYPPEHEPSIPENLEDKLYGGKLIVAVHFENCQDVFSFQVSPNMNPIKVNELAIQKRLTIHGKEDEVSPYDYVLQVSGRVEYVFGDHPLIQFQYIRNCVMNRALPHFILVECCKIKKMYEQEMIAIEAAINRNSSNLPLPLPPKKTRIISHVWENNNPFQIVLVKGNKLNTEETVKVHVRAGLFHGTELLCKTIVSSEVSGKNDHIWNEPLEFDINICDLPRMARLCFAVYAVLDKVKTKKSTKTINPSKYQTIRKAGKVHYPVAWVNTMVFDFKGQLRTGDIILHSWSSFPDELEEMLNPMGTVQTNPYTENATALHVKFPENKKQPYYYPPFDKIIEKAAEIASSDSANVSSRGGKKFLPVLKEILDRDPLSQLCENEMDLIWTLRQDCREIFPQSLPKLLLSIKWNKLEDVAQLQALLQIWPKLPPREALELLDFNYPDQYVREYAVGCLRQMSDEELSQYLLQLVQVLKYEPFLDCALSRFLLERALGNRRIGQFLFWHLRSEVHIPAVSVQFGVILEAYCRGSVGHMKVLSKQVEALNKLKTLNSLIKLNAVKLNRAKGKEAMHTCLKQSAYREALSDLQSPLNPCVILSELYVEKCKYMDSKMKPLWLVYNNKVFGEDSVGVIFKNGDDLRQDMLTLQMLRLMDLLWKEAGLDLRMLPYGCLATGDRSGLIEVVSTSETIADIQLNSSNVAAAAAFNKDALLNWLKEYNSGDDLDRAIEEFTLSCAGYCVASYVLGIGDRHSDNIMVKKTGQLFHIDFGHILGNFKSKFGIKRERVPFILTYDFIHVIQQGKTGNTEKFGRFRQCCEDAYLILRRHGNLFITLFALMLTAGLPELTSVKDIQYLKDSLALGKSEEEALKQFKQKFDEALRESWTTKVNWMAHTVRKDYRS

[5] = biological target: PI3-kinase p110-delta/p85-alpha (Homo sapiens, UniProt O00329); assay: Inhibition of human PI3K p110delta/p85alpha using phosphatidylinositol 4,5-bisphosphate as substrate after 30 mins by HTRF assay; format: protein-complex assay
Sequence of PI3-kinase p110-delta/p85-alpha (P27986 whole entry, canonical isoform): as the sequence (P27986 whole entry) above
Sequence of PI3-kinase p110-delta/p85-alpha (O00329 whole entry, canonical isoform): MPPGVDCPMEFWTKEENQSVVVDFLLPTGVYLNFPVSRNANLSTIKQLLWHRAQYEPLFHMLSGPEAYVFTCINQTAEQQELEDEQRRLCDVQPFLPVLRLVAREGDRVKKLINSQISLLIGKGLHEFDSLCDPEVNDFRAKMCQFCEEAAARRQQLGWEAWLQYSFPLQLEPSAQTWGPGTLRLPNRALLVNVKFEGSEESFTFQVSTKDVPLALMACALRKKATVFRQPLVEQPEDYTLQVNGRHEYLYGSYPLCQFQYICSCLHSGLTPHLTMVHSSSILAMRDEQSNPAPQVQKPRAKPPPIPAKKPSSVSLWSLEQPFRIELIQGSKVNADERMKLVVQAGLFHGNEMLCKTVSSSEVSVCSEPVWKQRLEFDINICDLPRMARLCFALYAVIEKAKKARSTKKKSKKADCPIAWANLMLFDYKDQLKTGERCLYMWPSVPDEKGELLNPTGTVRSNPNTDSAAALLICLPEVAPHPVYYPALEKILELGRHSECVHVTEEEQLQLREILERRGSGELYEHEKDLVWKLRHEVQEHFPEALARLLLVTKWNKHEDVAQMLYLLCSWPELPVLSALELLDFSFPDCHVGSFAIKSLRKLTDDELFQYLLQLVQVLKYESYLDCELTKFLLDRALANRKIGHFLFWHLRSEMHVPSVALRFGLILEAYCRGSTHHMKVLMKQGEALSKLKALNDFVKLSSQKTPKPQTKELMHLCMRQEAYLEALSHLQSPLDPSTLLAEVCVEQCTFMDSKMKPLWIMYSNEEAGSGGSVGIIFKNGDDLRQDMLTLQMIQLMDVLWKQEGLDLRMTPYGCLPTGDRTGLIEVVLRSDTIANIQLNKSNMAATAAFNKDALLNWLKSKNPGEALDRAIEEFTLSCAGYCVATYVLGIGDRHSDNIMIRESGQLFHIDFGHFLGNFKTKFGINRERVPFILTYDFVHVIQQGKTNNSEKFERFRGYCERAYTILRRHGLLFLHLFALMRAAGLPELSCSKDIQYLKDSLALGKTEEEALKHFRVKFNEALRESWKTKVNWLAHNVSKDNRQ

[6] = biological target: Phosphatidylinositol 4,5-bisphosphate 3-kinase catalytic subunit gamma isoform (Homo sapiens, UniProt P48736); assay: Inhibition of human PI3K p120gamma using phosphatidylinositol 4,5-bisphosphate as substrate after 30 mins by HTRF assay
Sequence of Phosphatidylinositol 4,5-bisphosphate 3-kinase catalytic subunit gamma isoform (P48736 whole entry, canonical isoform): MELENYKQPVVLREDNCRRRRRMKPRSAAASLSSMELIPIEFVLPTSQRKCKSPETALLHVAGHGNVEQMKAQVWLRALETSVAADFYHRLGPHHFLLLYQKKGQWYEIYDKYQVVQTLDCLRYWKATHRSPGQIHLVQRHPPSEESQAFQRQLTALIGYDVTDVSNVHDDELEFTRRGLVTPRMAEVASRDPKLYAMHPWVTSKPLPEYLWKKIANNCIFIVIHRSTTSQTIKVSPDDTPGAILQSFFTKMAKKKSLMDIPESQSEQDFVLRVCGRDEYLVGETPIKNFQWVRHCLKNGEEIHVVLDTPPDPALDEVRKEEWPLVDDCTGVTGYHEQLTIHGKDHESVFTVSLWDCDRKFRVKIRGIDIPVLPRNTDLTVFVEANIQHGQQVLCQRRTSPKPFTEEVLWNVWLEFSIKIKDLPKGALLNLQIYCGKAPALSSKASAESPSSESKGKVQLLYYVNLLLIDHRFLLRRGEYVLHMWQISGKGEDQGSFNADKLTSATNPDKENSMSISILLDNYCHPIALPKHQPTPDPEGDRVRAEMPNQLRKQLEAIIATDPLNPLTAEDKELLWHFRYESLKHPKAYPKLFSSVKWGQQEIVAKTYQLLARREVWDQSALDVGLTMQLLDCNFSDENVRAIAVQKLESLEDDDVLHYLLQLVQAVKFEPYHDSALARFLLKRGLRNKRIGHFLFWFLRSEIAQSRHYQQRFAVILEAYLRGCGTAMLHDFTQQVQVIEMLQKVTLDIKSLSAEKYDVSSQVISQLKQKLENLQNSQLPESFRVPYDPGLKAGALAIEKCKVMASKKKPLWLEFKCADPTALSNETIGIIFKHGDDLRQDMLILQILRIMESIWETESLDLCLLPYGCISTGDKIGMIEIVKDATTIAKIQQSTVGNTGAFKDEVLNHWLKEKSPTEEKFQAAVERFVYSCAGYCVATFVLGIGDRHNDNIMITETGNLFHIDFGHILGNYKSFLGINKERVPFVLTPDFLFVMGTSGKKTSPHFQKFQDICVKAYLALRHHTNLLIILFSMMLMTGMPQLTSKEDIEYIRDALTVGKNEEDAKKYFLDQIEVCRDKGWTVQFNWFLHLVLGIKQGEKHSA

[7] = biological target: T2, Serine/threonine-protein kinase mTOR; assay: Inhibition of mTOR (unknown origin) using ULight-4E-BP1(Thr37/46) peptide as substrate measured after 2 hrs by HTRF assay
[8] = Protein binding in human plasma; format: ADME, cell-free
[9] = Protein binding in rat plasma; format: ADME, cell-free
[10] = Protein binding in mouse plasma; format: ADME, cell-free
[11] = Clearance in mouse at 1 mg/kg, iv; format: ADME, organism-based; conditions: in vivo
How it was run: (§2)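 Mice were dosed intravenously at 1 mg/kg. The vehicle was either 10% DMSO/65% PEG400/25% H2O or 10% DMSO/80% PEG400/10% H2O, depending on the compound.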

[12] = Volume of distribution at steady state in mouse at 1 mg/kg, iv; format: ADME, organism-based; conditions: in vivo, read-out: Vdss; how it was run: as §2
[13] = Half life in mouse at 1 mg/kg, iv; format: ADME, organism-based; conditions: in vivo; how it was run: as §2
[14] = AUC (0 to last) in mouse at 1 mg/kg, iv; format: ADME, organism-based; parameters: dose 1 mg/kg, time 0 - last, route intravenous; conditions: in vivo; how it was run: as §2
[15] = Cmax in mouse at 3 mg/kg, po; format: ADME, organism-based; parameters: dose 3 mg/kg, route oral; conditions: in vivo
How it was run: (§3)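 Single oral dose of 3 mg/kg to mice, given in 10% DMSO/65% PEG400/25% H2O or in 10% DMSO/80% PEG400/10% H2O depending on the compound. Plasma exposure was measured.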

[16] = Tmax in mouse at 3 mg/kg, po; format: ADME, organism-based; conditions: in vivo; how it was run: as §3
[17] = AUC (0 to last) in mouse at 3 mg/kg, po; format: ADME, organism-based; parameters: dose 3 mg/kg, time 0 - last, route oral; conditions: in vivo; how it was run: as §3
[18] = Oral bioavailability in mouse at 3 mg/kg; format: ADME, organism-based; conditions: in vivo; how it was run: as §3
PC-3M = assay: Antitumor activity against human PC3M cells xenografted in Balb/c mouse assessed as tumor growth inhibition administered orally once daily for 21 days measured twice a week during compound dosing; format: functional, cell-based
How it was run: (§4)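 Nude mice bearing PC-3M tumors received 1, 3 or 10 mg/kg by oral gavage once daily for 21 days, with 10 mice per group.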

Mus musculus = assay: Toxicity in Balb/c mouse xenografted with human PC3M cells assessed as body weight loss at 1 to 10 mg/kg, po administered once daily for 21 days measured daily during compound dosing; format: organism-based; conditions: in vivo, 504 h; how it was run: as §4

T1 sequence (P42336 whole entry, canonical isoform): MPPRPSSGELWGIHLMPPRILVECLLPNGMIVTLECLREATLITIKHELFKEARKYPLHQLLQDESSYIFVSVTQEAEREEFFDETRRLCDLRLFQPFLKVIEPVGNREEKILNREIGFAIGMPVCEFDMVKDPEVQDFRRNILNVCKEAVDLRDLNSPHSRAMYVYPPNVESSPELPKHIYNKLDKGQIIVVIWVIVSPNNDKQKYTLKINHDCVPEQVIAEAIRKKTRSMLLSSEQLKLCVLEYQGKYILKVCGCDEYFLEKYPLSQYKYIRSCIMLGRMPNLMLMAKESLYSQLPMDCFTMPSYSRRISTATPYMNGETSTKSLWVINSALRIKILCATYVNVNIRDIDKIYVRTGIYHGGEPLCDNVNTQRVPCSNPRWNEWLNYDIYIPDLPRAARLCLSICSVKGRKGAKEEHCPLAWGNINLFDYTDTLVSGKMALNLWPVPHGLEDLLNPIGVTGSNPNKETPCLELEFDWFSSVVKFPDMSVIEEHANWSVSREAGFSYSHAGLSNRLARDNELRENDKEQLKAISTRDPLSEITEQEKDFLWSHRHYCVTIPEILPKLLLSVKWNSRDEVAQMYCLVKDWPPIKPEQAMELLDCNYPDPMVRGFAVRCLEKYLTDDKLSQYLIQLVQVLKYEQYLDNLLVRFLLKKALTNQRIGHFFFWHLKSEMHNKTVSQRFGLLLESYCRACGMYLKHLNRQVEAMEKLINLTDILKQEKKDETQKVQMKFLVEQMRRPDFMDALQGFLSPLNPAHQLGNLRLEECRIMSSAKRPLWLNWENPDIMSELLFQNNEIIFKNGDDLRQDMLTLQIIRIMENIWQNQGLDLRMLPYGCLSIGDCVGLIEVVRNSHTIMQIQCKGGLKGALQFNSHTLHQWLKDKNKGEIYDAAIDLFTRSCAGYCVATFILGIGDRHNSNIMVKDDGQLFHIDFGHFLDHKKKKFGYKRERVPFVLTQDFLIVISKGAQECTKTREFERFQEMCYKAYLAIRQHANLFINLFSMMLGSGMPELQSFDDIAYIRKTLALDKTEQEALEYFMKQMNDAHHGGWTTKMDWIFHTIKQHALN

SMILES	inhibition [1]	IC50 [2]	IC50 [3]	other results
COc1ncc(-c2ccc3ncc(Cl)c(=O)n3c2)cc1NS(=O)(=O)c1ccc(F)cc1F	93%	11.6 nM	89.2 nM	IC50 [4]: 3.4 nM; IC50 (PI3K p110 beta/p85 alpha): 34 nM; IC50 [5]: 16 nM; IC50 [6]: 1 nM; IC50 [7]: 4.7 nM; fraction unbound [8]: < 0.01; fraction unbound [9]: < 0.01; fraction unbound [10]: 0.005; clearance [11]: 1.4 mL/min/kg; Vd [12]: 0.472 L/kg; half-life [13]: 3 h; AUC(0-t) [14]: 11900 ng·h/mL; Cmax [15]: 5450 ng/mL; Tmax [16]: 2.67 h; AUC(0-t) [17]: 38600 ng·h/mL; bioavailability [18]: 108%; TGI (PC-3M): Dose-dependent effect; Activity (Mus musculus): Non-Toxic
COc1ncc(-c2ccc3nccc(=O)n3c2)cc1NS(=O)(=O)c1cccc(F)c1	96%	67 nM	64 nM	
O=c1ccnc2ccc(-c3cnc(Cl)c(NS(=O)(=O)c4ccc(F)cc4F)c3)cn12	92%	32.8 nM	> 400 nM	
Cc1ncc(-c2ccc3nccc(=O)n3c2)cc1NS(=O)(=O)c1ccccc1F	82%			
COc1ncc(-c2ccc3nncc(N4CCOCC4)c3c2)cc1NS(=O)(=O)c1ccc(F)cc1F	75%			
COc1ncc(-c2cc3c(N4CCNC(=O)C4)ncnc3cn2)cc1NS(=O)(=O)c1ccc(F)cc1F	50%			
CCc1ncc(-c2ccc3nccc(=O)n3c2)cc1NS(=O)(=O)c1ccccc1F	81%			
COc1ncc(-c2ccc3ncc(C)c(=O)n3c2)cc1NS(=O)(=O)c1ccc(F)cc1F	90%	27.9 nM	119 nM	
COc1ncc(-c2ccc3nccc(=O)n3c2)cc1NS(=O)(=O)c1ccccc1F	94%	141 nM	> 400 nM	
CCc1ncc(-c2ccc3nccc(=O)n3c2)cc1NS(=O)(=O)c1ccc(F)cc1F	86%			
Cc1ncc(-c2ccc3nccc(=O)n3c2)cc1NS(=O)(=O)c1ccc(F)cc1	85%			
COc1ncc(-c2ccc3nccc(=O)n3c2)cc1NS(=O)(=O)c1ccc(F)cc1	95%	80.7 nM	106 nM	
COc1ncc(-c2cn3c(=O)ccnc3cn2)cc1NS(=O)(=O)c1ccc(F)cc1F	29%			
CCOc1cnc2ccc(-c3cnc(OC)c(NS(=O)(=O)c4ccc(F)cc4F)c3)cn2c1=O	76%			
COc1ncc(-c2ccc3nccc(=O)n3c2)cc1NS(=O)(=O)c1cc(F)cc(F)c1	98%	78.2 nM	77.2 nM	
COc1ccc(S(=O)(=O)Nc2cc(-c3ccc4nccc(=O)n4c3)cnc2OC)cc1	95%	54.1 nM	138 nM	

SMILES	inhibition [1]	IC50 [2]	IC50 [3]	other results
COc1ncc(-c2ccc3nccc(=O)n3n2)cc1NS(=O)(=O)c1ccc(F)cc1F	63%			
COc1ncc(-c2ccc3nccc(=O)n3c2)cc1NS(=O)(=O)c1cc(F)ccc1F	96%	45 nM	108 nM	
COc1ncc(-c2ccc3nccc(=O)n3c2)cc1NS(=O)(=O)c1ccc(C(F)(F)F)cc1	94%	48.7 nM	163 nM	
COc1ncc(-c2ccc3nccc(=O)n3c2)cc1NS(=O)(=O)c1ccccc1	95%	98.8 nM	198 nM	
O=c1ccnc2ccc(-c3cnc(Cl)c(NS(=O)(=O)c4ccccc4F)c3)cn12	91%	34.4 nM	> 400 nM	
Cc1ncc(-c2ccc3nccc(=O)n3c2)cc1NS(=O)(=O)c1ccc(F)cc1F	81%			
CCOc1ncc(-c2ccc3nccc(=O)n3c2)cc1NS(=O)(=O)c1ccccc1F	60%			
COc1ncc(-c2ccc3nccc(=O)n3c2)cc1NS(=O)(=O)C1CC1	76%			
CCS(=O)(=O)Nc1cc(-c2ccc3nccc(=O)n3c2)cnc1OC	53%			
COc1ncc(-c2ccc3nccc(=O)n3c2)cc1NS(=O)(=O)CC(F)(F)F	78%			
COc1ncc(-c2ccc3nccc(=O)n3c2)cc1NS(=O)(=O)c1ccc(Cl)cc1	96%	48.8 nM	223 nM	
COc1ncc(-c2cnc3nccc(-c4cnn(C)c4)c3c2)cc1NS(=O)(=O)c1ccc(F)cc1F	47%			
COc1ncc(-c2ccc3nccc(=O)n3c2)cc1NS(=O)(=O)c1ccc(F)cc1F	98%	16 nM	66 nM	IC50 [4]: 3.1 nM; IC50 [7]: 19.2 nM; fraction unbound [8]: 0.005; fraction unbound [9]: 0.008; fraction unbound [10]: 0.019; clearance [11]: 5.15 mL/min/kg; Vd [12]: 0.443 L/kg; half-life [13]: 1 h; AUC(0-t) [14]: 3280 ng·h/mL; Cmax [15]: 4080 ng/mL; Tmax [16]: 0.333 h; AUC(0-t) [17]: 13800 ng·h/mL; bioavailability [18]: 139%
COc1ncc(-c2ccc3nccc(=O)n3c2)cc1NS(=O)(=O)c1ccc(C#N)cc1	94%	57.4 nM	246 nM	
COc1ncc(-c2ccc3nccc(=O)n3c2)cc1NS(=O)(=O)c1ccccc1C	94%	23.9 nM	153 nM	

Source: ChEMBL document CHEMBL4251704, “Discovery of Pyridopyrimidinones as Potent and Orally Active Dual Inhibitors of PI3K/mTOR” (ACS Med Chem Lett, 2018)
